We go through two compounds from ChEMBL document CHEMBL4680103, “In Vitro and in Vivo Anti-Trypanosoma cruzi Activity of New Arylamine Mannich Base-Type Derivatives” (J Med Chem, 2016).

Data set [1] can be described thus: Genotoxicity in Salmonella typhimurium TA98 at 0.03 to 2.25 ug/plate incubated for 48 hrs in absence of liver S9 fraction by Ames test. The data set is classed as toxicity. Particulars: salmonella enterica subsp. enterica serovar typhimurium, s9, 48 h. The procedure, abridged:
(§1)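 Preincubation Ames assay. […] Top agar with trace histidine/biotin (0.05 mM each) was added and poured onto glucose minimal agar. Plates were incubated 48 h at 37 °C and His+ revertants counted. DMSO was the negative control, with strain-appropriate positive controls. Technical triplicates.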

The target of data set [2] is T1, Superoxide dismutase [Cu-Zn] (Homo sapiens, UniProt P00441). Description: Inhibition of human erythrocyte CuZn-SOD by NBT dye based spectrophotometry. The procedure, abridged:
(§2)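 Fe-SOD source: Arequipa epimastigote homogenate (STE buffer pH 7.8, sonication, centrifugation, supernatant; protein by Bradford); CuZn-SOD was commercial human erythrocyte enzyme. Activity was measured as NBT reduction by superoxide in 50 mM potassium phosphate pH 7.8, with compounds at 5 concentrations (1–100 µM). A560 was read before and after 10 min under lamp light with stirring. Three rate determinations; Newman–Keuls test.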

Data set [3] deals with T1, Superoxide dismutase [Cu-Zn]. Briefly: Inhibition of human erythrocyte CuZn-SOD at 100 uM by NBT dye based spectrophotometry. The procedure, abridged: as §2
Data set [4] has as its system Trypanosoma cruzi. Briefly: Antitrypanosomal activity against Trypanosoma cruzi Arequipa trypomastigote froms infected in mouse blood incubated for 24 hrs by Neubauer chamber based assay. Type of data set: functional, organism-based. The method, boiled down:
(§3)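 Mouse blood taken at peak parasitemia (day 7) was diluted with uninfected blood to 4×10^6 trypomastigotes/mL, then 1:2 in RPMI 1640. Drugs from DMSO stocks were added at 1, 10, 25, 50 and 100 µM and incubated 24 h at 4–8 °C. Parasites were counted in a Neubauer chamber in triplicate. IC50 was calculated versus control.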

Data set [5] is described as follows: Genotoxicity in Salmonella typhimurium TA102 at 0.03 to 2.25 ug/plate incubated for 48 hrs in presence of liver S9 fraction by Ames test. Type of data set: toxicity, subcellular. Particulars: salmonella enterica subsp. enterica serovar typhimurium, s9, 48 h. The procedure, abridged: as §1
The subject of data set [6] is Trypanosoma cruzi. Briefly: Antitrypanosomal activity against Trypanosoma cruzi Arequipa trypomastigotes infected in BALB/c mouse assessed as reduction in parasitemia level in stomach measured during acute phase (days 0 to 40 post infection) at 100 mg/kg, po dosed on alternating days (7 to 15 days post infection) by PCR analysis. The data set is classed as functional, organism-based.

Data set [7] relates to Trypanosoma cruzi. Briefly: Antitrypanosomal activity against Trypanosoma cruzi Arequipa epimastigote forms incubated for 72 hrs by hemocytometry. The data set is classed as functional, organism-based. The method, boiled down: (§4)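 Epimastigotes grown in MTL medium with 10% inactivated FBS at 28 °C. Compounds were dissolved in DMSO (0.01% v/v) and added at 0.1–100 µM for 72 h. Parasites were counted in a Neubauer chamber. IC50 (50% growth inhibition) was derived by linear regression of Kc values. Values are averages of four determinations.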

A short description of data set [8]: Genotoxicity in Salmonella typhimurium TA102 at 0.03 to 2.25 ug/plate incubated for 48 hrs in absence of liver S9 fraction by Ames test. Type of data set: toxicity. The settings on record: salmonella enterica subsp. enterica serovar typhimurium, s9, 48 h. The method, boiled down: as §1
Data set [9] relates to Trypanosoma cruzi. Description: Antitrypanosomal activity against Trypanosoma cruzi Arequipa trypomastigotes infected in BALB/c mouse assessed as reduction in splenomegaly by measuring weight percent of spleens […] at 100 mg/kg, po dosed on alternating days (7 to 15 days post infection) by PCR analysis (reference value: 1.603%). The data set is classed as functional.
Data set [10] relates to Trypanosoma cruzi. Description: Antitrypanosomal activity against Trypanosoma cruzi Arequipa trypomastigotes infected in BALB/c mouse assessed as reduction in parasitemia level in lung measured during acute phase (days 0 to 40 post infection) at 100 mg/kg, po dosed on alternating days (7 to 15 days post infection) by PCR analysis. The data set is classed as functional, organism-based.

For data set [11], the system named is Trypanosoma cruzi. Description: Antitrypanosomal activity against Trypanosoma cruzi Arequipa trypomastigotes infected in BALB/c mouse assessed as reduction in parasitemia level in esophagus measured during acute phase (days 0 to 40 post infection) at 100 mg/kg, po dosed on alternating days (7 to 15 days post infection) by PCR analysis. Type of data set: functional, organism-based.

Data set [12] has as its system Trypanosoma cruzi. Description: Antitrypanosomal activity against Trypanosoma cruzi infected in African green monkey Vero cells assessed as reduction in infection rate measured up to 10 days by Giemsa staining based hemocytometry. Type of data set: functional. Particulars: time day <=10. The procedure, abridged: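 Vero cells infected with metacyclic forms (10:1) were exposed to one concentration per compound immediately after infection for 12 h at 37 °C, 5% CO2. After washing, cultures were kept 10 days with fresh medium every 48 h. Every 48 h, % infected cells and amastigotes per infected cell (200 Giemsa-stained cells) and medium trypomastigotes (Neubauer) were scored. Means of three experiments.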

The subject of data set [13] is Trypanosoma cruzi. Description: Antitrypanosomal activity against Trypanosoma cruzi Arequipa trypomastigotes infected in BALB/c mouse assessed as reduction in parasitemia level in adipose tissue measured during acute phase (days 0 to 40 post infection) at 100 mg/kg, po dosed on alternating days (7 to 15 days post infection) by PCR analysis. The data set is classed as functional, organism-based.

In data set [14] the test system is Trypanosoma cruzi. Briefly: Antitrypanosomal activity against Trypanosoma cruzi Arequipa amastigote forms infected in African green monkey Vero cells incubated for 72 hrs by Giemsa staining based micrscopy. Type of data set: functional, organism-based. The method, boiled down:
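Vero cells (RPMI, 10% inactivated FBS, 37 °C, 5% CO2) were seeded at 1×10^4/well on coverslips and cultured 2 days. They were infected 24 h with metacyclic forms at 10:1. After washing off free parasites, drugs were added at 0.1–100 µM for 72 h. Slides were methanol-fixed and Giemsa-stained; amastigotes were counted in 200 host cells versus untreated. IC50 was calculated.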

For data set [15], the system named is Trypanosoma cruzi. Description: Antitrypanosomal activity against Trypanosoma cruzi SN3 epimastigote forms incubated for 72 hrs by hemocytometry. Particulars: SN3, 72 h. The data set is classed as functional, organism-based. The procedure, abridged:
as §4

Data set [16] concerns Trypanosoma cruzi. Description: Antitrypanosomal activity against Trypanosoma cruzi Arequipa trypomastigotes infected in BALB/c mouse assessed as reduction in parasitemia measured during acute phase (days 0 to 40 post infection) at 50 to 100 mg/kg, po dosed on alternating days (7 to 15 days post infection). The settings on record: dose 50-100 mg/kg. The data set is classed as functional, organism-based. The procedure, abridged:
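Female BALB/c mice (8–10 weeks, 25–30 g; groups of six) were infected i.p. with 5×10^5 Arequipa blood trypomastigotes. Dosing was oral, 50 or 100 mg/kg/day, on 5 alternating days (days 7–15 pi), alongside untreated and reference-drug groups. Parasitemia was counted in 5 µL mandibular-vein blood by Neubauer chamber through day 40 pi. Data are means ± SD of six mice.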

The test system of data set [17] is Trypanosoma cruzi. Briefly: Antitrypanosomal activity against Trypanosoma cruzi SN3 trypomastigote froms infected in mouse blood incubated for 24 hrs by Neubauer chamber based assay. The data set is classed as functional, organism-based. The procedure, abridged:
as §3

A short description of data set [18]: Genotoxicity in Salmonella typhimurium TA1535 at 0.03 to 2.25 ug/plate incubated for 48 hrs in absence of liver S9 fraction by Ames test. Type of data set: toxicity. Particulars: salmonella enterica subsp. enterica serovar typhimurium, s9, 48 h. The procedure, abridged: as §1
The subject of data set [19] is Trypanosoma cruzi. Description: Antitrypanosomal activity against Trypanosoma cruzi Arequipa trypomastigotes infected in BALB/c mouse assessed as reduction in parasitemia level in heart measured during acute phase (days 0 to 40 post infection) at 100 mg/kg, po dosed on alternating days (7 to 15 days post infection) by PCR analysis. Type of data set: functional, organism-based.

The nature of data set [20]: Genotoxicity in Salmonella typhimurium TA100 at 0.03 to 2.25 ug/plate incubated for 48 hrs in absence of liver S9 fraction by Ames test. The data set is classed as toxicity. Particulars: salmonella enterica subsp. enterica serovar typhimurium, s9, 48 h. The procedure, abridged:
as §1

Data set [21] deals with Trypanosoma cruzi. Description: Antitrypanosomal activity against Trypanosoma cruzi Arequipa trypomastigotes infected in BALB/c mouse assessed as parasitemia re-activation level measured during chronic phase ( day 90 post infection) at 100 mg/kg, po dosed on alternating days (7 to 15 days post infection) relative to acute phase infection (reference value: […]%). Type of data set: functional.

SMILES strings stand for the structures. Activity calls are given as the source filed them. The calls are words filed in the database; no cut-off is given here.

T1 sequence (P00441 whole entry): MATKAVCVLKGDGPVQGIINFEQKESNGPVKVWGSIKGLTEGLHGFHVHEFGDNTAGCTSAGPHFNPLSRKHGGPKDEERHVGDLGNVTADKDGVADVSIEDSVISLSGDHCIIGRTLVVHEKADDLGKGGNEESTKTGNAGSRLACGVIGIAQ

Regarding `O=C(CCN1CCN(c2ccc(C(F)(F)F)cc2)CC1)c1csc2ccc(F)cc12`, the Activity entry is given as “Non-Toxic” in [1]; “Non-Toxic” in data set [5]; “Non-Toxic” in [8]; “Non-Toxic” in data set [18]; “Non-Toxic” in [20]; 0% in the data set with Trypanosoma cruzi [21]. Besides, the half-inhibitory concentration (IC50) in data set [2] was 206 µM; in the data set on Trypanosoma cruzi [4], 13.9 µM; with Trypanosoma cruzi [7] it was 51.7 µM; in the data set on Trypanosoma cruzi [14] it was 27.9 µM; in the data set on Trypanosoma cruzi [15], 10.1 µM; with Trypanosoma cruzi [17], 6.6 µM. Further, the inhibition result in [3] is “inactive”. Further, the outcome in the data set with Trypanosoma cruzi [6], in the data set on Trypanosoma cruzi [10], with Trypanosoma cruzi [11], with Trypanosoma cruzi [13], in the data set with Trypanosoma cruzi [16] and in the data set on Trypanosoma cruzi [19] was Active. Also, the Spleen weight percent in the data set on Trypanosoma cruzi [9] came out at 1.041%. The “inhibition (INH)” value in the data set on Trypanosoma cruzi [12] was determined as 47%.

As for `O=C(CCN1CCN(c2ccc(F)cc2)CC1)c1csc2ccc(F)cc12`, the Activity entry in data set [1] is recorded as “Non-Toxic”; in [5] it was “Non-Toxic”; in data set [8] it was “Non-Toxic”; in data set [18], “Non-Toxic”; in [20] it was “Non-Toxic”; in the data set with Trypanosoma cruzi [21], 0%. For the same compound, the half-maximal inhibitory concentration (IC50) in data set [2] was found to be 215 µM; in the data set with Trypanosoma cruzi [4] it was 0.3 µM; in the data set with Trypanosoma cruzi [7] it was 30.7 µM; with Trypanosoma cruzi [14] it was 12.7 µM; in the data set on Trypanosoma cruzi [15] it was 12.3 µM; with Trypanosoma cruzi [17], 5.1 µM. Further, the inhibition result in [3] was “inactive”. For the same compound, the outcome with Trypanosoma cruzi [6], in the data set on Trypanosoma cruzi [10], in the data set on Trypanosoma cruzi [11], in the data set with Trypanosoma cruzi [13], in the data set with Trypanosoma cruzi [16] and in the data set on Trypanosoma cruzi [19] was Active. Moreover, the Spleen weight percent with Trypanosoma cruzi [9] is 0.825%. The “inhibition (INH)” value in the data set on Trypanosoma cruzi [12] is on record as 54%.
